# The list is not random: actives were taken first. Their share in the collection is about 2.5%.
# TRPC6 activator: activates the mouse TRPC6 cation channel. HEK293-TRPC6 membrane potential dye fluorescence; hits give high values. B-score at 10 µM. 0.13% of 310,000 active. AID 2550;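 active means B-score of the integrated fluorescence ratio above library mean plus 3 SD, and starting fluorescence ratio within library mean plus 5 SD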;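 further: higher score means more depolarization so channel activation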
# Target sequence (Q61143 whole entry, looked up): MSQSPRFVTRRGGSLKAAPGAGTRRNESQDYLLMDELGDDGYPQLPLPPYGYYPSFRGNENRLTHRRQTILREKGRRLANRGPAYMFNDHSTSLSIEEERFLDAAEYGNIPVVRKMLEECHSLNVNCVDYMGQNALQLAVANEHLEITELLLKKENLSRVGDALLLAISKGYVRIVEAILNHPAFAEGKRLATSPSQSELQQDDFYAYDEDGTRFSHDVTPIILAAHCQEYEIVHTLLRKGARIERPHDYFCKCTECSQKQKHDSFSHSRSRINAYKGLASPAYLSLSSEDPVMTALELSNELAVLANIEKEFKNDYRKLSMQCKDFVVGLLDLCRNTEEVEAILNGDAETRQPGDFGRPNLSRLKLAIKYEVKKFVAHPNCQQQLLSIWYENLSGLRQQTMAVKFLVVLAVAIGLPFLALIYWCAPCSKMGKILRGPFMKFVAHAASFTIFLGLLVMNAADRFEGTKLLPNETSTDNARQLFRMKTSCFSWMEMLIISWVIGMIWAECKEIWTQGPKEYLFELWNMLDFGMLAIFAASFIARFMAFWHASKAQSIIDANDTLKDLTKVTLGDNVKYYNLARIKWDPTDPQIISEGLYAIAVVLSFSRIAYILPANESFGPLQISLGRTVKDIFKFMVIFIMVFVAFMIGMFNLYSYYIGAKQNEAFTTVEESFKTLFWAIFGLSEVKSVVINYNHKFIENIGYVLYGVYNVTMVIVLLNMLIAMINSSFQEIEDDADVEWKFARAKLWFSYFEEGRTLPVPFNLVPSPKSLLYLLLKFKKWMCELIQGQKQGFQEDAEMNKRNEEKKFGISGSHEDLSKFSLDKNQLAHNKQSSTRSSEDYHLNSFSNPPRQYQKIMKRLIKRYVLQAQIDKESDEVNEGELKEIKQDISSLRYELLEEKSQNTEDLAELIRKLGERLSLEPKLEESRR
# Platelet DG rel: modulates dense granule release in human platelets | human platelet-rich plasma, SFLLRN dense granule ATP release, luminescence | AID 1663 | inhibition, %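 (compounds screened at 7.5 µM in platelet-rich plasma)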 | 0.22% of 300,000 active;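 active means mean replicate score, as percent of positive control, at or above 50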
# TRPC4 agonist: activators of mouse TRPC4 channel. HEK293 TRPC4beta/mu-opioid, Fluo4 calcium fluorescence; hits give high values. B-score at 10 µM. AID 2237. 0.49% of 310,000 active;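 active means B-score above 5 SD of library B-scores, and initial fluorescence ratio not above library mean plus 5 SD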;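 further: positive B-score marks a calcium rise read as TRPC4 activation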
#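 Material: HEK293 stable line with TRPC4beta plus mu-opioid receptor; technique: Fluo4 calcium-sensitive dye fluorescence, kinetic, 1 Hz baseline; timing: Fluo4 dye loading 45 min at room temperature, 110 s recording; controls: assay buffer as low control, maximal DAMGO as high control; read-out: integrated baseline-normalised fluorescence ratio, converted to per-well B score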
# TRPC4 potent: allosterically enhances the mouse TRPC4 cation channel; Q9QUQ5; HEK293 TRPC4beta/mu-opioid, DAMGO EC20, Fluo-4 Ca2+ flux; hits give high values; B-score at 10 µM; 0.42% of 310,000 active; AID 2227;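 active means B-score of calcium response area above 5 SD of library B-scores, with initial fluorescence ratio within 5 SD of library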;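 further: B-score of integrated fluorescence ratio over time as area under calcium response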
# TRPC4 inh: inhibitors of mouse TRPC4 channel | HEK293 TRPC4beta/mu-opioid, DAMGO-evoked Fluo4 calcium flux; hits give low values | 0.39% of 300,000 active | B-score at 10 µM | AID 2247 | Q9QUQ5;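 active means B-score over 3 SD under the library average, no early fluorescence shift, positive overall ratio signal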
#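 Material: HEK293 cells with stable TRPC4beta plus mu-opioid receptor expression / Probe or stimulus: DAMGO in two steps, submaximal then maximal / Compound: single concentration per test compound / Technique: kinetic Fluo4 fluorescence imaging of calcium influx / Read-out: per-well B score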
# TRPC6 inhibitor: mouse TRPC6 channel inhibition; Q61143; HEK293-TRPC6, membrane potential dye, ACh-evoked depolarization; hits give low values; B-score at 10 µM; 1.1% of 310,000 active; AID 2553;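 active means B-score under library mean minus 3 SD, initial fluorescence not abnormally high, positive integrated signal ratio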;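 further: B-score derived from integrated fluorescence ratio over the kinetic read; more negative B-score means stronger inhibition of depolarization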
# TRPC4 spec 2: mouse TRPC4 off-target activity of TRPC6 inhibitors, second screen. shares compounds with TRPC6 inhibitor. HEK293 TRPC4/MOR, membrane potential dye fluorescence; channel activated by saturating DAMGO dose. inhibition, % at 10 µM. 42% of 920 active;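 active means compounds whose fluorescence signal differed from control wells by over 3 SD, either direction, in both duplicate plates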
# TRPC4 spec: selectivity of TRPC6 inhibitors: effect on mouse TRPC4; HEK293 TRPC4/mu-opioid, membrane potential fluorescence; 61% of 920 active; AID 2777; activity change, negative = inhibition, % at 10 µM; shares compounds with TRPC6 inhibitor;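 active means rise or fall in signal beyond 3 SD of buffer-only wells in both replicate plates, either sign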;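 further: integrated kinetic ratio of fluorescence range over baseline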
# HEK293 MPD ctr 2-1: parental HEK293 nonspecific activity of TRPC6 inhibitors, second screen; shares compounds with TRPC6 inhibitor; parental HEK293 membrane potential dye fluorescence; maximal acetylcholine challenge after compound addition; signal change vs control, % at 10 µM; 31% of 920 active; AID 2779;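 active means membrane potential signal moving either way by over 3 SD of the maximum-effect control, in both duplicate plates, meaning non-specific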
# HEK293 MPD ctr-1: counter-screen for TRPC6 inhibitors: effect in parental HEK293 cells; shares compounds with TRPC6 inhibitor; parental HEK293 membrane potential dye fluorescence; membrane potential signal change, % at 10 µM; 60% of 920 active;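 active means membrane potential signal shifting up or down by more than 3 SD of buffer-only wells, on both duplicate plates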
# HEK293 MPD ctr-2: checks TRPC6 modulator effects in parental HEK293 cells; shares compounds with TRPC6 inhibitor; membrane potential dye fluorescence; membrane potential signal change, % at 10 µM; 51% of 2,400 active; AID 488924;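 active means membrane potential signal moves up or down beyond 5 SD from buffer-only wells, on both duplicate plates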
# HEK293 MPD ctr 2-2: second check of TRPC6 modulator effects in parental HEK293 cells | AID 488926 | shares compounds with TRPC6 inhibitor | membrane potential dye fluorescence; after compound, maximal acetylcholine stimulation | inhibition, % at 10 µM | 14% of 2,400 active;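 active means membrane potential signal drops by more than 5 SD from the mean control signal, in both duplicate plates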;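 further: plate controls were acetylcholine ECmax control wells for no effect and buffer only wells for full effect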
# TRPC4/MOR mod: mouse TRPC4 off-target activity of TRPC6 modulators; AID 488927; shares compounds with TRPC6 inhibitor; HEK293 TRPC4/mu-opioid, membrane potential fluorescence; percent change from control (negative = decrease, positive = increase), % at 10 µM; 69% of 2,400 active;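 active means membrane potential signal moved up or down beyond 5 SD of buffer control wells, in both duplicate plates, actives on both sides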;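 further: plate controls were assay buffer wells for no effect and DAMGO maximal-effect wells for full effect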
# TRPC4 ctr inh 2: second check of whether TRPC6 modulators also affect mouse TRPC4. shares compounds with TRPC6 inhibitor. HEK293 TRPC4/mu-opioid, membrane potential dye fluorescence; stimulated with maximal-effect DAMGO. inhibition, % at 10 µM. 55% of 2,400 active;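 active means drop in membrane potential signal beyond 5 SD of the control wells in both duplicate plates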;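 further: TRPC4 counter screen for TRPC6 hits run under conditions tuned for TRPC6 not TRPC4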
# TRPC6 inh conf: confirmation of mouse TRPC6 inhibitors. shares compounds with TRPC6 inhibitor. HEK293-TRPC6, membrane potential dye, ACh-evoked depolarization. inhibition, % at 10 µM. 43% of 3,300 active. AID 488960;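 active means fluorescence ratio falls more than 5 SD below the full-stimulation control mean, in both duplicate runs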;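 further: integrated fluorescence ratio of peak minus minimum over baseline after agonist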
# TRPC6 act confirm: mouse TRPC6 activator confirmation; shares compounds with TRPC6 inhibitor; HEK293-TRPC6 membrane potential dye fluorescence, FDSS; activation, % at 10 µM; 11% of 2,800 active; AID 488961;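 active means ratio signal rise beyond 5 SD above unstimulated control wells' mean, seen in both duplicate runs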;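 further: plate controls were buffer EC0 wells for no effect and acetylcholine ECmax response for full effect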
# Starred values were filed as active, the others as inactive; i = inactive; · = no result shown.
SMILES,TRPC6 activator,Platelet DG rel,TRPC4 agonist,TRPC4 potent,TRPC4 inh,TRPC6 inhibitor,HEK293 MPD ctr-2,HEK293 MPD ctr 2-2,TRPC4/MOR mod,TRPC4 ctr inh 2,TRPC6 inh conf,TRPC6 act confirm,others
Cc1ccc2c(c1)CCCN2C(=O)NC1CCCCC1,i,8.4,i,i,i,-6.89*,·,·,·,·,i,i,TRPC4 spec 2=i;TRPC4 spec=i;HEK293 MPD ctr 2-1=i;HEK293 MPD ctr-1=i
Oc1ccc(Nc2nc(N3CCCC3)c3ccccc3n2)cc1,i,-2.5,i,i,-6*,-11.2*,·,·,·,·,70.9%*,i,TRPC4 spec 2=55.5%*;TRPC4 spec=-19.2%*;HEK293 MPD ctr 2-1=32.0%*;HEK293 MPD ctr-1=-262.5%*
CSc1ccc(C(=O)C2CCCN(Cc3ccc(N4CCNC4=O)cc3)C2)cc1 (stereo unspecified),i,-7.0,i,i,i,-5.78*,i,i,i,87.5%*,55.0%*,i,
CN(C)CCCN(C(=O)c1ccco1)c1nc(-c2ccc(Cl)cc2)cs1,i,1.1,i,i,-6*,-7.29*,·,·,·,·,i,i,TRPC4 spec 2=12.5%*;TRPC4 spec=i;HEK293 MPD ctr 2-1=i;HEK293 MPD ctr-1=-151.5%*
Cc1ccc(C)c(CS(=O)(=O)c2cn(CC(=O)N3CCCCC3)c3ccccc23)c1,12.4*,-21.7,i,i,i,i,i,i,i,i,·,44.5%*,
COc1ccccc1-n1c(SCC(N)=O)nc2sc3c(c2c1=O)CCC3,i,-0.4,i,i,i,i,·,·,·,·,·,·,
COc1ccc(/C=C/C(=O)Oc2ccc(C)cc2)cc1,i,1.3,i,i,i,i,·,·,·,·,·,·,
CCOC(=O)c1cnc2c(C(=O)OC)cccc2c1NCc1cccnc1,i,3.4,i,i,i,-6.16*,i,i,14.5%*,i,i,i,
CCC(=O)c1cc2c(C)cc(=O)oc2c(C)c1OC(C)=O,i,14.5,i,i,i,i,·,·,·,·,·,·,
Oc1ccccc1Oc1ncc(Br)c(N2CCOCC2)n1,i,-0.5,i,i,i,-7.21*,·,·,·,·,i,i,TRPC4 spec 2=i;TRPC4 spec=i;HEK293 MPD ctr 2-1=i;HEK293 MPD ctr-1=i
COc1cc(C2C(C#N)=C(N)OC3=C2C(=O)CC(C)(C)C3)cc2c1OCO2 (stereo unspecified),i,-9.4,i,i,i,i,·,·,·,·,·,·,

# Screens deposited in PubChem by several laboratories.
